Here are results for two compounds from PMC8026699 (Cancer research, 2021).

For series [1], the system named is BT474 cells. Put plainly: ERK phosphorylation immunoblot in BT474 cells. The series is classed as cell-based, human.
Series [2] relates to MDA-MB-468 cells. Put plainly: ERK phosphorylation immunoblot in MDA-MB-468 cells. The series is classed as cell-based, human.
The subject of series [3] is SKBr3 cells. In words: ERK phosphorylation immunoblot in SKBr3 cells. The series is classed as cell-based, human.
In series [4] the target is T1, recombinant human ACSS1 (Homo sapiens, UniProt Q9NUB1).
T1 sequence (Q9NUB1 38-689): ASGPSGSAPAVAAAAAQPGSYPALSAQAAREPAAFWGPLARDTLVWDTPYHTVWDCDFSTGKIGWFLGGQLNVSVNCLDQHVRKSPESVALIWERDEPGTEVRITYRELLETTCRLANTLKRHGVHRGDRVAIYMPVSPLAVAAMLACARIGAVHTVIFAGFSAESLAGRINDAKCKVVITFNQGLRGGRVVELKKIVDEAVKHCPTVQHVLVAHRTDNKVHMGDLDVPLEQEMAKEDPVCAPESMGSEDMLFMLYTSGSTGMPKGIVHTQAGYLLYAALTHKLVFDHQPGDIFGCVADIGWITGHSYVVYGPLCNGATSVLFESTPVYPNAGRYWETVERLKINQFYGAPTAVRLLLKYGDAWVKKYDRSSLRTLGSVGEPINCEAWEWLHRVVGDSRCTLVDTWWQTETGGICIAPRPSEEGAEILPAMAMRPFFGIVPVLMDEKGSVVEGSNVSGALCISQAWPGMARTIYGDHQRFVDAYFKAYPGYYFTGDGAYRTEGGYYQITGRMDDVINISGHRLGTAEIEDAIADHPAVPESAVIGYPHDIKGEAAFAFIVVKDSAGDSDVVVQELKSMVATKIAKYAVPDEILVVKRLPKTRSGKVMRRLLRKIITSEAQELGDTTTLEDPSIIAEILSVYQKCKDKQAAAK
In words: TranScreener AMP biochemical assay of ACSS1 activity. The conditions noted are these: regardless of the substrate (acetate or propionate). In a few lines:
(§1)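 Test compound was serially diluted in DMSO and added to ACSS1 (2 nM) or ACSS3 (25 nM). Acetate reaction: HEPES pH 7.4 buffer with 140 mM NaCl; final 5 mM acetate, 50 μM ATP, 5 μM CoA. Propionate reaction: HEPES/KCl/CHAPS buffer; final 5 mM propionate, 10 μM ATP, 100 μM CoA. Incubation 120 min, then AMP detected by terbium-antibody/tracer TR-FRET after 30 min. Percent inhibition was set against no-enzyme and DMSO controls.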

Series [5] is described as follows: Water solubility in PBS. The series is classed as physicochemical. The note with it: PBS buffer pH 7.4, room temperature. In a few lines: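 10 mg test compound in 1 mL PBS pH 7.4, sonicated 30 min, vortexed 30 min at low speed, then left 16–24 h at room temperature. Filtered (0.22 μm) and 10-fold serially diluted in triplicate in ACN:water (1:1). Internal standard added; LC-MS/MS quantitation against a five-standard calibration curve.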

The target of series [6] is T2, recombinant human ACSS3 (Homo sapiens, UniProt Q9H6R3).
T2 sequence (Q9H6R3 30-686): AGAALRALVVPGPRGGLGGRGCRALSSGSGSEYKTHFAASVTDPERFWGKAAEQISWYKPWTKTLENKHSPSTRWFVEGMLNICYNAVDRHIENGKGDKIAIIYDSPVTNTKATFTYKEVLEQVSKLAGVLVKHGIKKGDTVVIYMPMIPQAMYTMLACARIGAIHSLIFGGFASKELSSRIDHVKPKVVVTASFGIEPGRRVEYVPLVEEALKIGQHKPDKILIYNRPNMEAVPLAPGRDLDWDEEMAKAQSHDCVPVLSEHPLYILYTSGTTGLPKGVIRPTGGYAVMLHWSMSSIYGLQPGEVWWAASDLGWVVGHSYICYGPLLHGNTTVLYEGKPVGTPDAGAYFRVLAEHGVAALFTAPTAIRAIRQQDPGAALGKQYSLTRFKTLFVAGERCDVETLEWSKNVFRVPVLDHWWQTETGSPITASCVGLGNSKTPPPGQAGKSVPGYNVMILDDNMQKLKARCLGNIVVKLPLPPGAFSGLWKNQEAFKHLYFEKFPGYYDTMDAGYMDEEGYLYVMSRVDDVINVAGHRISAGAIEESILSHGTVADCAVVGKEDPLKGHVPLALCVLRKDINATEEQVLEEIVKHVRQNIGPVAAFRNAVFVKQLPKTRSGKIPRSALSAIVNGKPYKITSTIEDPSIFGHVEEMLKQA
In words: TranScreener AMP biochemical assay of ACSS3 activity. The conditions noted are these: regardless of the substrate (acetate or propionate). The method, boiled down:
as §1

As to `CS(=O)(=O)CCNCc1ccc(-c2ccc3ncnc(Nc4ccc(OCc5cccc(F)c5)c(Cl)c4)c3c2)o1` [lapatinib], the “phosphorylation of ERK” value in series [1], in series [2] and in series [3] was “decreases phosphorylation of ERK” in each case.
`COCCNC(=O)Nc1ccc2nc(-c3cccs3)c(-c3cccs3)nc2c1` [VY-3-249, 1-(2,3-di(thiophen-2-yl)quinoxalin-6-yl)-3-(2-methoxyethyl)urea, reference compound]: in series [4], the “inhibitory activity towards ACSS1” value is on record as “neither VY-3-249 nor VY-3-135 displayed any inhibitory activity”. Also, the aqueous solubility entry in series [5] is “poorly soluble”. Also, the “inhibitory activity towards ACSS3” value in series [6] is “neither VY-3-249 nor VY-3-135 displayed any inhibitory activity”.
